Assay results taken from PMC7758955 (ACS Omega, 2020).

How the values were obtained:
COX-1 (ovine) = biological target: T1, COX-1 (ovine) (Ovis aries, UniProt P05979); test: COX Fluorescent Inhibitor Screening Assay Kit, COX-1; format: biochemical
T1 sequence (P05979 25-600): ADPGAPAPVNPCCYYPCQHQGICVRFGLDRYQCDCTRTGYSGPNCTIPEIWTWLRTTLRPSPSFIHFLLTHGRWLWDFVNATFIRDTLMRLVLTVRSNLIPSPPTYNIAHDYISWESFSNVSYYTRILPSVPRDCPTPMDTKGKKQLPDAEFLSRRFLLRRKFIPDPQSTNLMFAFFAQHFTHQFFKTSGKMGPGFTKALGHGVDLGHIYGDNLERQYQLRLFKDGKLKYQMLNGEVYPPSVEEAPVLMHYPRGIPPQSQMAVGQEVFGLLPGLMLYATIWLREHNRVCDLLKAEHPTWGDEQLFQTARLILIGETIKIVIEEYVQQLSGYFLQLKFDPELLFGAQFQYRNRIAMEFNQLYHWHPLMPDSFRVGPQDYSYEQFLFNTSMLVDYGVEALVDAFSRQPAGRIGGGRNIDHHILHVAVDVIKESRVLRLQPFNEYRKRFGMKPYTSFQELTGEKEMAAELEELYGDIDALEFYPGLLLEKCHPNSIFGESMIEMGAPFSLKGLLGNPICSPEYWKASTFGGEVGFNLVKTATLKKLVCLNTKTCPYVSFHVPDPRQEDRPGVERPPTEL

[1] = biological target: T2, COX-2 (human recombinant) (Homo sapiens, UniProt P35354); test: COX Fluorescent Inhibitor Screening Assay Kit, COX-2; format: biochemical
T2 sequence (P35354 18-604): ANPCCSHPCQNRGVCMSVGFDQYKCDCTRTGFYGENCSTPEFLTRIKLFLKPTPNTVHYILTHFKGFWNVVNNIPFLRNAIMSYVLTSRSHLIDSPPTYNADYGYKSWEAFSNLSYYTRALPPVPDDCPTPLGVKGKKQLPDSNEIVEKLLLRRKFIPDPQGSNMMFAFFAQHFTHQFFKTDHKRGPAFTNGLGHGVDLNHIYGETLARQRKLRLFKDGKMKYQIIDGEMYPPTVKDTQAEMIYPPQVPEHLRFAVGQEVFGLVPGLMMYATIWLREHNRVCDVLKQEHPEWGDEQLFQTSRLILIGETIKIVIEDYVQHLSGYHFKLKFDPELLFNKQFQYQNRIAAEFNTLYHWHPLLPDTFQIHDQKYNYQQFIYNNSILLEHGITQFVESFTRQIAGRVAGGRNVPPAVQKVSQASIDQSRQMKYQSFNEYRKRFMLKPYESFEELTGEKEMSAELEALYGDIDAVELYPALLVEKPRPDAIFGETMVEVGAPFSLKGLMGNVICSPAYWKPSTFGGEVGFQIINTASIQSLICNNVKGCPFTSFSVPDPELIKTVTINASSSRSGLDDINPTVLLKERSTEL

[2] = test system: cryopreserved human hepatocytes; test: Hepatocyte toxicity by WST-8 assay; format: cell-based; conditions: 200 μM, 2 h with shaking, relative to control (0.25 v/v% DMSO)
Method in brief: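 Thawed cryopreserved human hepatocytes were kept at 37 °C in humidified 5% CO2 and seeded at 5.0 × 10^4 cells/well. Test compound was added in DMSO (final 0.25% v/v; DMSO-only control), then shaken 2 h. CCK-8 (WST-8) reagent was added for another 4 h. Absorbance was read at 450 nm (reference 600 nm), and viability was expressed relative to control.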

IC50 (COX-1 (ovine)) [µM]	IC50 [1] [µM]	COX-2 inhibition (in words) ([1]; up to a concentration of 100 μM)	COX-2 IC50 relative to that of DCF ([1]; ratio to DCF IC50)	SMILES	cytotoxicity in cryopreserved human hepatocytes (cell viability, WST-8) [2]
> 100	> 100	did not inhibit COX-2	–	O=S(=O)(O)Cc1ccccc1Nc1c(Cl)cccc1Cl [4a]	–
> 100	> 100	–	–	Fc1cc(Cl)c(Nc2ccc(F)cc2Cc2nnn[nH]2)c(Cl)c1 [3d]	–
> 100	> 100	–	–	O=C(O)C(F)(F)c1cc(F)ccc1Nc1c(Cl)cc(F)cc1Cl [2d]	–
> 100	21	–	three times higher	O=C(O)C(F)(F)c1cc(F)ccc1Nc1c(Cl)cccc1Cl [2c]	much weaker than that of DCF
0.67	27	–	–	O=C(O)Cc1ccccc1Nc1c(Cl)cc(F)cc1Cl [1b]	–
> 100	> 100	–	–	O=C(O)C(F)(F)c1ccccc1Nc1c(Cl)cc(F)cc1Cl [2b]	–
0.73	26	–	–	O=C(O)Cc1cc(F)ccc1Nc1c(Cl)cc(F)cc1Cl [1d]	–
